Data from ChEMBL document CHEMBL1143606, “3-Aminopyrazole inhibitors of CDK2/cyclin A as antitumor agents. 2. Lead optimization” (J Med Chem, 2005).
≈ marks a conversion by molar mass, not a printed value. Where “and” joins values, the source holds several entries; their conditions need not be identical. Equal values may be shown once.

Columns and labels:
A2780 [1] = assay: Inhibitory concentration towards human ovarian carcinoma cell line A2780; assay type: functional, cell-based
[2] = target: Cyclin-dependent kinase 2/cyclin A (Homo sapiens, UniProt P24941); assay: Inhibition of cyclin dependent kinase 2-cyclin A; assay type: protein-complex assay
[3] = rat, plasma
physchem [4] = settings: aqueous buffer, pH 7
HT-29 [5] = assay: Percent of BrdU incorporation in HT-29 cells at 1 uM concentration of compound; assay type: functional
HT-29 [6] = assay: Percent of BrdU incorporation in HT-29 cells at 3 uM concentration of compound; assay type: functional
[7] = Inhibition of glycogen synthase kinase-3 beta (n=13)
Summary of the method: (§1)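 IC50 from at least two independent experiments; value is the mean of IC50s obtained by nonlinear least-squares regression fitting. Coefficient of variation of the mean 10% to 24%. GSK-3β belonged to a panel of 30 serine-threonine and tyrosine kinases.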

[8] = target: T1, Cyclin-dependent kinase 1/cyclin B (Homo sapiens, UniProt P06493); assay: Inhibition of cyclin dependent kinase 1-cyclin B (n=6); assay type: protein-complex assay; summary of the method: as §1
[9] = target: T2, Cyclin-dependent kinase 2/cyclin E (Homo sapiens, UniProt P24941); assay: Inhibition of cyclin dependent kinase 2-cyclin E (n=6); assay type: protein-complex assay; summary of the method: as §1
[10] = target: T3, Cyclin-dependent kinase 4/cyclin D1 (Homo sapiens, UniProt P11802); assay: Inhibition of cyclin-dependent kinase 4-cyclin D1 (n=4); assay type: protein-complex assay; summary of the method: as §1
T3 sequence (P11802 whole entry): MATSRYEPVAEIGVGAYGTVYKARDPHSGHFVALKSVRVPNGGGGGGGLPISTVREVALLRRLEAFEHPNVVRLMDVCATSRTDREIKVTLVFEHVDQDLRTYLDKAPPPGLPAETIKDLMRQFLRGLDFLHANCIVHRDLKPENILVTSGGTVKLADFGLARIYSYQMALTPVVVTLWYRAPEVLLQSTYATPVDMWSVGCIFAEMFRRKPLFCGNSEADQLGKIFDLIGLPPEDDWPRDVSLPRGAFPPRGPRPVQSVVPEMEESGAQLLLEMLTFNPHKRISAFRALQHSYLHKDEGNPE
T3 sequence (P24385 whole entry, further chain): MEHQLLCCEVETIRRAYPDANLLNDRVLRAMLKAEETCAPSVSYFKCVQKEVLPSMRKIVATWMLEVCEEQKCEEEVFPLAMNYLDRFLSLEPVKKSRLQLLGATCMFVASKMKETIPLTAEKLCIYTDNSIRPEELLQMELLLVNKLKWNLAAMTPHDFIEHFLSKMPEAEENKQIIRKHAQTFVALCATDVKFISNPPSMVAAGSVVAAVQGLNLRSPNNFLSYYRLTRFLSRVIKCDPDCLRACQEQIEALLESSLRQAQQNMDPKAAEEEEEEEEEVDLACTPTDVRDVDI

HT-29 [11] = assay: Inhibitory concentration towards human colon cancer HT-29 cell line; assay type: functional, cell-based
HCT-116 = assay: Inhibitory concentration towards HCT 116 human colon cancer cell line; assay type: functional, cell-based
A2780 [12] = assay: Inhibitory concentration towards Human ovarian carcinoma cell line A2780; assay type: functional, cell-based
A2780 [13] = assay: Percent inhibition tumor growth of Human ovarian cancer cell A2780 in mice when administered 7.5 mg/kg twice a day for 20 days; assay type: functional; settings: Mus musculus, A2780, 480 h
Summary of the method: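 A2780 tumor kept by sc passage of 20-30 mg brei in athymic mice. Fragments implanted sc in left flank of nude mice, 10 mice/group. Dosing began at measurable tumors (mean 0.13 g, day 8). Dosed orally in 50% PEG 400/glucosate. Body weight followed. Data from a single experiment.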

HT-29 [14] = assay: Percent of BrdU incorporation in Brdu positive HT-29 cells at 1 uM concentration of compound; assay type: functional, Homo sapiens
HT-29 [15] = assay: Percent of BrdU incorporation in Brdu positive HT-29 cells at 3 uM concentration of compound; assay type: functional, Homo sapiens
[16] = target: T1, Cyclin-dependent kinase 1/cyclin B; assay: Inhibition of cyclin dependent kinase 1-cyclin B (n=4); assay type: protein-complex assay; summary of the method: as §1
[17] = target: T2, Cyclin-dependent kinase 2/cyclin E; assay: Inhibition of cyclin dependent kinase 2-cyclin E (n=4); assay type: protein-complex assay
Summary of the method: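 Kinase inhibition assay run by a previously reported method. IC50 is the mean of values from nonlinear least-squares regression fits, with at least two independent experiments per compound. Coefficient of variation of the mean was 10% to 24%.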

[18] = Inhibition of glycogen synthase kinase-3 beta (n=6); summary of the method: as §1
[19] = target: T3, Cyclin-dependent kinase 4/cyclin D1; assay: Inhibition of cyclin-dependent kinase 4-cyclin D1 (n=2); assay type: protein-complex assay; summary of the method: as §1
[20] = target: Cyclin-dependent kinase 5/CDK5 activator 1 (Homo sapiens, UniProt Q00535); assay: Inhibition of cyclin-dependent kinase 5 p25 alpha (n=4); assay type: protein-complex assay; summary of the method: as §1
Sequence of Cyclin-dependent kinase 5/CDK5 activator 1 (Q00535 whole entry): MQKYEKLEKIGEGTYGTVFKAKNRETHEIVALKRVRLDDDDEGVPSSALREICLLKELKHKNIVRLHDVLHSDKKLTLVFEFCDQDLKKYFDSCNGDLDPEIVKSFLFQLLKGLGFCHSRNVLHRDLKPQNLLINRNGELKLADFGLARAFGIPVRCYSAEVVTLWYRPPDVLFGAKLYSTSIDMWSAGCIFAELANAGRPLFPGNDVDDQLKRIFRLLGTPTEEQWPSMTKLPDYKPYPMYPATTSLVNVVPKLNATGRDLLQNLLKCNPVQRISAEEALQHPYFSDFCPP
Sequence of Cyclin-dependent kinase 5/CDK5 activator 1 (Q15078 whole entry, further chain): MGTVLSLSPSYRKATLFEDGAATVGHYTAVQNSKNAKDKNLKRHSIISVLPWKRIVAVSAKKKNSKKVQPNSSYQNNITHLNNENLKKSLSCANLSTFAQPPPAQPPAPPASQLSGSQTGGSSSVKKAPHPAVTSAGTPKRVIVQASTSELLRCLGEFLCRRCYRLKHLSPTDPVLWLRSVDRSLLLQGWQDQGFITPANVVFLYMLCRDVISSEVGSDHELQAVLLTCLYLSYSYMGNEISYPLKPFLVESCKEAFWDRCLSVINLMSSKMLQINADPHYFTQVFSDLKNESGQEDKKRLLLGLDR

[21] = Half-life of compound in plasma of CD-1 mice upon o.s. dose; assay type: ADME, cell-free; settings: CD-1, mouse, po
Summary of the method: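 Mice dosed orally at 10 mg/kg in PEG 400/glucosate vehicle (preliminary PK, with iv and oral legs); plasma terminal half-life determined.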

[22] = mouse, in vivo
[23] = mouse, in vivo; remark: listed apart in the source
[24] = mouse, in vivo, iv
physchem [25] = settings: aqueous buffer

Row | Compound | IC50 (A2780 [1]) [nM] | IC50 [2] [nM] | Binding [3] | solubility (physchem [4]) [µM] | other results
1 | CC(C(=O)Nc1cc(C2CC2)[nH]n1)c1ccc(N2C(=O)CCC2c2ccccc2)cc1 (configuration not stated) | 15300 | 200 | 97% | 50 (≈ 20.7 µg/mL) | –
2 | CC(C(=O)Nc1cc(C2CC2)[nH]n1)c1ccc(N2CC(=O)NC2=O)cc1 (configuration not stated) | 4540 | 17 | 67% | 201 (≈ 71 µg/mL) | –
3 | CC(C(=O)Nc1cc(C2CC2)[nH]n1)c1ccc(N2CCC(C(N)=O)C2=O)cc1 (configuration not stated) | 5710 | 20 | 57% | 120 (≈ 45.8 µg/mL) | –
4 | N[C@H](C(=O)Nc1cc(C2CC2)[nH]n1)c1ccccc1 | – | 960 | – | – | –
5 | CC(C(=O)Nc1cc(C2CC2)[nH]n1)c1ccc(N2Cc3ccccc3C2=O)cc1 (configuration not stated) | 4750 | 13 | – | 12 (≈ 4.64 µg/mL) | –
6 | CC(C(=O)Nc1cc(C2CC2)[nH]n1)c1ccc(N2C(=O)CCC2C)cc1 (configuration not stated) | 6400 | 150 | 67% | 222 (≈ 78.2 µg/mL) | –
7 | COC(C(=O)Nc1cc(C2CC2)[nH]n1)c1ccccc1 (configuration not stated) | – | 5000 | – | – | –
8 | CC(C(=O)Nc1cc(C2CC2)[nH]n1)c1ccc(N2C(=O)CNC2=O)cc1 (configuration not stated) | > 10000 | 124 | – | – | –
9 | O=C(Nc1cc(C2CC2)n[nH]1)C(=O)c1ccccc1 | – | 2600 | – | – | –
10 | C[C@@H](C(=O)Nc1cc(C2CC2)[nH]n1)c1ccc(N2CCOC2=O)cc1 | – | 2500 | 72% | 220 (≈ 74.9 µg/mL) | –
11 | CC(C(=O)Nc1cc(C2CC2)[nH]n1)c1ccc(N2CCCCC2=O)cc1 (configuration not stated) | > 10000 | 240 | – | – | –
12 | C[C@@H](C(=O)Nc1cc(C2CC2)[nH]n1)c1ccc(N2CCCC2=O)cc1 | 12200 | 2500 | – | – | –
13 | CC(C(=O)Nc1cc(C2CC2)[nH]n1)c1ccc(N2CCN(Cc3ccccc3)C2=O)cc1 (configuration not stated) | – | 1450 | – | – | –
14 | CC(C(=O)Nc1cc(C2CC2)[nH]n1)c1ccc(N2CCCC2=O)cc1 (configuration not stated) | 630 | 169 | – | – | –
15 | C[C@H](C(=O)Nc1cc(C2CC2)[nH]n1)c1ccc(N2CCCC2)cc1 | 220 | – | 98% | 24 (≈ 7.79 µg/mL) | –
16 | C[C@H](C(=O)Nc1cc(C2CC2)[nH]n1)c1ccc(N2Cc3ccccc3C2=O)cc1 | 1020 | 2 | – | 5 (≈ 1.93 µg/mL) | –
17 | C[C@@H](C(=O)Nc1cc(C2CC2)[nH]n1)c1ccc(N2CCNC2=O)cc1 | 13200 | 455 | 74% | 220 (≈ 74.7 µg/mL) | –
18 | O=C(Cc1ccc2ccccc2c1)Nc1cc(C2CC2)n[nH]1 | – | – | 99% | 22 (≈ 6.41 µg/mL) | –
19 | CC(C(=O)Nc1cc(C2CC2)[nH]n1)c1ccc(N2CCNC2=O)cc1 (configuration not stated) | 2250 | 12 | 74% | 224 (≈ 76 µg/mL) | –

Row | Compound | IC50 (A2780 [1]) [nM] | IC50 [2] [nM] | Binding [3] | solubility (physchem [4]) [µM] | other results
20 | C[C@H](C(=O)Nc1cc(C2CC2)[nH]n1)c1ccc(N2CCN(C)C2=O)cc1 | 1400 | 17 | – | – | –
21 | CC(C(=O)Nc1cc(C2CC2)[nH]n1)c1ccc(N2CCCS2(=O)=O)cc1 (configuration not stated) | 5240 | – | 78% | 135 (≈ 50.6 µg/mL) | –
22 | C[C@@H](C(=O)Nc1cc(C2CC2)[nH]n1)c1ccc(N2Cc3ccccc3C2=O)cc1 | – | 170 | – | 51 (≈ 19.7 µg/mL) | –
23 | C[C@H](C(=O)Nc1cc(C2CC2)[nH]n1)c1ccc(N2CCNC2=O)cc1 | 1270 | 2 | 74% | > 225 | –
24 | CC(C(=O)Nc1cc(C2CC2)[nH]n1)c1ccc(-n2cc[nH]c2=O)cc1 (configuration not stated) | 6980 | 11 | 74% | 233 (≈ 78.6 µg/mL) | –
25 | O=C(Nc1cc(C2CC2)[nH]n1)C(c1ccccc1)c1ccccc1 | – | > 10000 | – | – | –
26 | CC(C(=O)Nc1cc(C2CC2)[nH]n1)c1ccc(N2CCCC2)cc1 (configuration not stated) | 370 | – | 96% | 3 (≈ 0.973 µg/mL) | –
27 | CC(C(=O)Nc1cc(C2CC2)[nH]n1)c1ccc(N2CCOC2=O)cc1 (configuration not stated) | 1040 | 25 | 73% | 222 (≈ 75.6 µg/mL) | –
28 | O=C(Nc1cc(C2CC2)[nH]n1)C(F)c1ccccc1 (configuration not stated) | – | 99 | – | – | –
29 | CC(C(=O)Nc1cc(C2CC2)[nH]n1)c1ccc(-n2cn[nH]c2=O)cc1 (configuration not stated) | 8390 | 73 | 58% | 109 (≈ 36.9 µg/mL) | –
30 | CO[C@@H](C(=O)Nc1cc(C2CC2)n[nH]1)c1ccccc1 | – | > 10000 | – | – | –
31 | CC(C(=O)Nc1cc(C2CC2)[nH]n1)c1ccc(N2CCN(C)C2=O)cc1 (configuration not stated) | 1680 | 29 | – | – | –
32 | C[C@@H](C(=O)Nc1cc(C2CC2)[nH]n1)c1ccc(N2CCN(C)C2=O)cc1 | – | 8500 | – | – | –
33 | CO[C@H](C(=O)Nc1cc(C2CC2)n[nH]1)c1ccccc1 | – | 2000 | – | – | –
34 | C[C@H](C(=O)Nc1cc(C2CC2)[nH]n1)c1ccccc1 | – | 84 | – | – | –
35 | C[C@@H](C(=O)Nc1cc(C2CC2)[nH]n1)c1ccccc1 | – | 6000 | – | – | –
36 | C[C@H](C(=O)Nc1cc(C2CC2)[nH]n1)c1ccc(N2CCCC2=O)cc1 | 800 | 37 | – | – | Brdu positive (HT-29 [5]): 25%; Brdu positive (HT-29 [6]): 4%; IC50 [7]: 732 nM; IC50 [8]: 208 nM; IC50 [9]: 55 nM; IC50 [10]: > 10000 nM; IC50 (HT-29 [11]): 639 nM; IC50 (HCT-116): 1350 nM; IC50 (A2780 [12]): 744 nM; inhibition in vivo at 7.5 mg/kg (A2780 [13]): 73%
37 | CC(C(=O)Nc1cc(C2CC2)[nH]n1)c1ccccc1 (configuration not stated) | – | 169 | – | – | –
38 | C[C@H](C(=O)Nc1cc(C2CC2)[nH]n1)c1ccc(N2CCOC2=O)cc1 | 790 | 20 | 73% and 74% | 232 (≈ 79 µg/mL) | Activity (HT-29 [14]): 65%; Activity (HT-29 [15]): 0.7%; IC50 [16]: 243 nM; IC50 [17]: 37 nM; IC50 [18]: 406 nM; IC50 [19]: > 10000 nM; IC50 [20]: 57 nM; IC50 (HT-29 [11]): 751 nM; IC50 (HCT-116): 1130 nM; IC50 (A2780 [12]): 716 nM; half-life [21]: 3.1 h; Clearance [22]: 4.7 mL/min/kg; Vss [23]: 0.573 L/kg; T1/2 [24]: 2.8 min; solubility (physchem [25]): 225 µM (≈ 76.6 µg/mL)
